The list is not random: actives were taken first. Their share in the collection is about 2.2%.
DENV2 CPE = protects cells from dengue virus 2 cytopathic effect; DENV2-infected cells, cytopathic effect rescue, plate reader; CPE inhibition, % at 9.99 µM; 350,000 compounds, 1.7% hits; AID 651640; in the data active = CPE inhibition above about 20%, passing the limit was not always enough; tested in BHK-21 cells;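 also: 0% = median of neutral control wells and 100% = median of positive control wells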
E-sel inducer = induces E-selectin expression in human endothelial cells. HUVEC E-selectin immunofluorescence imaging; normalized: neutral wells 0, TNF-alpha wells 100. activation, % at 7.58 µM. 260,000 compounds, 0.37% hits. AID 686992;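 active = mean E-selectin-positive cell signal at least 10% of the positive control, reached in at least 60% of replicates, without over 20% cell loss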
Target sequence (P16581 whole entry, looked up): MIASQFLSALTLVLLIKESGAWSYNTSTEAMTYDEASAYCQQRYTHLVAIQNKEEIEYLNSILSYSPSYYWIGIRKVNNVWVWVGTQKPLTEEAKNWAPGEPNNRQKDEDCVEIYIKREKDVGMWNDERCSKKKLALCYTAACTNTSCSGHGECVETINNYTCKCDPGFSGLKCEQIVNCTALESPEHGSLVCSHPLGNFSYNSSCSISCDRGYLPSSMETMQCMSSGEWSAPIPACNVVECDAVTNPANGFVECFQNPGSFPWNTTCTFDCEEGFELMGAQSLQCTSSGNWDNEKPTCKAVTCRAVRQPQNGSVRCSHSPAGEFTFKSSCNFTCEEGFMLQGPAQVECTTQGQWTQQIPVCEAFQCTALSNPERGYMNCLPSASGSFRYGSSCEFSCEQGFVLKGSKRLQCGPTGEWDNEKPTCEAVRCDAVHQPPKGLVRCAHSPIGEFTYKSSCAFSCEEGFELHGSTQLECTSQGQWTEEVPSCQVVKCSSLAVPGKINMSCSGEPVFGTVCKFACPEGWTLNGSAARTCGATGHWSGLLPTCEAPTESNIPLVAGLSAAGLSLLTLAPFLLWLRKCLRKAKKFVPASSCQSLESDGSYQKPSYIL
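Assay system: HUVEC, human umbilical vein endothelial cells / Amount: 3,000 HUVEC/well / Controls: TNF-alpha positive control, DMSO neutral control / Compound dosing: single concentration / Medium: EGM-2 over gelatin coat / Evaluation: percent E-selectin-positive cells / Signal: immunofluorescence imaging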
Statin myotox sup = suppressors of simvastatin-induced myotoxicity in C2C12 myotubes | rescue of ATP level, % at 7.49 µM | 330,000 compounds, 0.78% hits | ATP luminescence, 48 h; scaled: DMSO 0, geranylgeraniol control 100;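 active = mean ATP rescue above about 67%, or every replicate alone reaching that limit, limit read from the data, passing the limit was not always enough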;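 also: myotubes were challenged with 10 µM simvastatin during compound exposure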
Active calls of the source: *; . = no result shown.

SMILES | DENV2 CPE | E-sel inducer | Statin myotox sup
Cc1cccc(S(=O)(=O)N2CC[C@@H]3[C@H]2c2cc(-c4ccccc4F)ccc2N[C@@H]3CO)c1 | 40* | 1 | 43
CC(C)(C)NC(=O)C(c1ccc(F)cc1)N(CCc1ccccc1)C(=O)c1ccn[nH]1 (configuration not stated) | -1 | 0 | 12
Cc1ccc(-c2csc(NC(=O)c3ccc(-c4ccccc4)cc3)n2)o1 | . | . | 89*
CC(=O)N1[C@H](CO)[C@H](c2ccc(-c3ccc(C#N)cc3)cc2)C12CN(C(=O)C1CC1)C2 | 62* | 0 | .
CO[C@H](CN(C)S(=O)(=O)c1ccc(C)cc1)[C@H](C)CN(Cc1ccccc1Cl)[C@H](C)CO | 0 | 0 | -7
Cc1cccc([C@@H]2[C@@H]3C(=O)N(Cc4ccccc4)C(=O)[C@@H]3[C@]3(Cc4ccccc4)C(=O)N(c4ccc(C(F)(F)F)cc4)C(=O)N23)c1 | 102* | 0 | 1
CCOC(=O)C(=O)/C(=C\N(C)C)c1onc(-c2c(Cl)cccc2Cl)c1C(=O)OC | . | . | 85*
COCC(=O)N1C[C@H]2[C@@H](c3ccccc31)[C@H](CO)N2C(=O)c1ccccc1F | -7 | 3 | 9
O=S(=O)(c1ccccc1)N1CC[C@@H]2[C@H](CO)Nc3ccc(C#Cc4cccc(F)c4)cc3[C@@H]21 | 9 | 1 | -8
CN(C)c1ncnc2c1ncn2-c1ccccc1 | -3 | 0 | 1
CCN(CC)CCNC(=O)c1ccc(NC(=O)Cc2ccc(OC)c(S(=O)(=O)N3CCOCC3)c2)cc1 | 40* | . | 8
O=C(/C(=C/c1ccc(Cl)cc1)c1nc2ccccc2[nH]1)c1cccs1 | . | . | 181*
Cc1cccc(NS(=O)(=O)c2ccc(C(=O)NCC3CCCO3)cc2)c1C (configuration not stated) | -10 | 0 | 3
Cc1noc(C)c1S(=O)(=O)Nc1ccc2c(c1)CC(=O)N([C@@H](C)CO)C[C@H](C)[C@@H](CN(C)C(=O)Nc1ccc3c(c1)OCO3)O2 | -6 | -12 | -8
C=CCn1c(SCC(=O)NCc2ccco2)nc2sc(C)c(C)c2c1=O | -9 | . | -56
C[C@H]1CN([C@@H](C)CO)C(=O)c2cc(NC(=O)NC3CCCCC3)ccc2O[C@H]1CN(C)CC1CCCCC1 | -6 | . | 3
CCCN1C[C@@H](C)[C@H](OC)CN(C)C(=O)c2ccc(NC(=O)c3cccc(F)c3)cc2OC[C@H]1C | -15 | 0 | -47
COc1ccc(S(=O)(=O)N2CCCCN3[C@H](C2)[C@@H](c2ccc(C#CC(C)C)cc2)[C@@H]3CO)cc1 | -25 | -1 | -4
COCC#Cc1ccc2c(c1)O[C@@H](CN(C)S(=O)(=O)c1ccc(OC)cc1)[C@H](C)CN([C@H](C)CO)S2(=O)=O | -1 | 0 | -35
Cc1ccc(S(=O)(=O)Nc2ccc3c(c2)C(=O)N([C@@H](C)CO)C[C@@H](C)[C@H](CN(C)S(C)(=O)=O)O3)cc1 | -12 | 0 | .
Cc1cc(C)c2sc(N(CCCN(C)C)C(=O)c3ccc(S(=O)(=O)N(C)Cc4ccccc4)cc3)nc2c1 | 18 | . | -53
C[C@@H]1CN([C@@H](C)CO)S(=O)(=O)c2ccc(/C=C/c3ccccc3)cc2O[C@@H]1CN(C)C(=O)NC1CCCCC1 | -11 | . | 15
O=C(c1cnccn1)N1CC[C@@H]2[C@@H](CO)Nc3ccc(C#Cc4cccnc4)cc3[C@@H]21 | 7 | 0 | -5
Brc1ccc(OCc2nnc(SCC3CCCCC3)o2)cc1 | 29* | 0 | .
O=C(O)c1ccccc1 | 110* | . | 2
SMILES | DENV2 CPE | E-sel inducer | Statin myotox sup
COc1ccc(OC)c(S(=O)(=O)Nc2cc3c4c(c2)CCN4C(=O)CC3)c1 | -3 | 0 | 9
O=C(C[C@H]1CC[C@H]2[C@@H](COC[C@H](O)CN2Cc2cc(F)ccc2F)O1)N1CCc2ccccc2C1 | 11 | 0 | 27
Cc1cc(C(=O)Nc2cccc3c2O[C@H](CN(C)S(=O)(=O)c2c(C)noc2C)[C@H](C)CN([C@H](C)CO)C3=O)n(C)n1 | . | 0 | -2
COc1ccc(CSc2nnc(Cc3sc(-c4ccccc4)nc3-c3ccccc3)o2)cc1 | . | . | 96*
Cc1ccc2nc(=O)c(NNc3ccccc3)cnc2c1 | -2 | 178* | .
C=CCNC(=S)N1CCOCC1 | 7 | . | .
C[C@@H]1CCCCO[C@H](CN(C)C(=O)Nc2cccc3ccccc23)[C@H](C)CN([C@H](C)CO)C(=O)c2cc(NS(=O)(=O)c3ccccc3)ccc2O1 | -16 | . | .
Cc1ccccc1CNS(=O)(=O)c1ccc2c(c1)C(C)(C)C(=O)N2C | -3 | 0 | 9
C/C=C/c1ccc([C@H]2[C@@H](CO)N(CC3CCCC3)C23CN(C(=O)CC)C3)cc1 | 29* | 0 | .
O=C(c1cnccn1)N1CC(=O)N2[C@H](CO)[C@H](c3ccc(C4=CCCCC4)cc3)[C@@H]2C1 | 4 | 0 | .
Cc1noc(C)c1S(=O)(=O)N(C)C[C@@H]1Oc2ccc(NC(=O)Cc3cn(C)c4ccccc34)cc2CC(=O)N([C@H](C)CO)C[C@H]1C | -4 | -6 | 9
